In publication PMC11544174 (Acta Pharmaceutica Sinica. B, 2024) one finds IC50 and CC50 data, which are given here for 1 molecule.

By CC50 is commonly meant the concentration at which the toxic effect on the cells reaches its halfway point. A higher CC50 goes with lower toxicity to the cells.

The test system of series [1] is respiratory syncytial virus (RSV). Nature of the series: cytopathic effect. The conditions noted are these: human respiratory syncytial virus, HEp-2, read-out: IC50 ± SD (50% inhibition concentration), anti-RSV activity. Type of series: cell-based, strain A2. Put shortly: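 Host cells were HEp-2 in DMEM with 10% FBS. RSV A2 stock was propagated in HEp-2 and titred by plaque assay. Test compounds were held as 50 mmol/L DMSO stocks at −20 °C and diluted into medium to final concentrations. Ribavirin served as positive control.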

The next series can be described thus: cytotoxicity. The format is cell-based. The conditions noted are these: human, HEp-2 cells. The method, boiled down: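 HEp-2 cells were grown in DMEM with 10% FBS. Test compounds were held as 50 mmol/L DMSO stocks at −20 °C and diluted into culture medium to final concentrations. Ribavirin served as positive control.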

Consider `NC(=O)c1ncn([C@@H]2O[C@H](CO)[C@@H](O)[C@H]2O)n1` [Ribavirin], for which the IC50 in series [1] turned out to be 15 ± 1 µM. In “cytotoxicity”, the CC50 is more than 50 µM.
